Assay outcomes from PubChem.
A selection: hits, their analogues and other compounds. The true share with any hit is near 2.9%.
5HT1a ag – human 5-HT1a receptor agonists, primary screen, cell-based, CHO, Ga15 NFAT-bla reporter. activation, % at 10 µM. CHO 5-HT1a Ga15 NFAT-bla reporter, FRET ratio; 0% basal, 100% maximal reference agonist. 5-hydroxytryptamine receptor 1A (Homo sapiens), P08908. hit rate 0.56% among 65,000;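 active = activation above the screen-wide mean activation plus 3 SD, cut at about 19% in these data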;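 note: 0% = DMSO wells and 100% = 5-CT at EC100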
Target sequence (P08908 whole entry, looked up): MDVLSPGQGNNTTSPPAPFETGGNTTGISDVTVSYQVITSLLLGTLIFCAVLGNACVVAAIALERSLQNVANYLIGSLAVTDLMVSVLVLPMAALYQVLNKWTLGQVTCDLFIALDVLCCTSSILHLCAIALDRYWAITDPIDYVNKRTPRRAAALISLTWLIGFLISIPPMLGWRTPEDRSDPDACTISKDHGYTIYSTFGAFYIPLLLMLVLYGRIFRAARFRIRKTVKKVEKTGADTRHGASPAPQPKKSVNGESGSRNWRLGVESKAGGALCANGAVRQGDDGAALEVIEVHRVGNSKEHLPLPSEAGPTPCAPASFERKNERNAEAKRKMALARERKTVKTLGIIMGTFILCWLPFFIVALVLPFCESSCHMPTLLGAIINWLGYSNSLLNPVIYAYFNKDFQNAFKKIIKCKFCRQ
HTR1E agonist – 5-HT1E receptor agonists, primary screen, cell-based, HTS | 5-hydroxytryptamine receptor 1E (Homo sapiens), P28566 | CHO 5-HT1E Ga15 NFAT-bla reporter, FRET; 0% DMSO wells, 100% control agonist wells | activation, % at 6 µM | hit rate 0.69% among 65,000 | AID 574, 2007;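 active = activation above a set limit, the screen-wide mean activation plus 3 SD, cut at about 8.5% in these data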;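 note: 100% = positive control agonist at 1 µM giving full maximal response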
S1P3 agonist – human S1P3 receptor agonists, primary screen, cell-based, primary and confirmation, NFAT-BLA reporter. AID 373, 2006. Sphingosine 1-phosphate receptor 3 (Homo sapiens), Q99500. activation, % at 4.5 µM. S1P3 NFAT-BLA reporter cells, agonism, FRET ratio; relative to 1 µM S1P, basal subtracted. hit rate 0.1% among 60,000;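 active = activation above the screen-wide mean plus 3 SD, cut at about 4.5% in these data, passing the limit was not always enough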
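Measure – % activation relative to 1 µM S1P (100%), per plate · System – stable CHO line with human S1P3, Gα16, NFAT-BLA reporter · Timing – cells plated overnight, compound 4 h 37 °C, substrate 2 h RT · Technique – fluorescent BLA substrate, ex 405 nm, em 460/535 nm ratio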
S1P1 ag pot – S1P1 agonists and agonism potentiators, primary screen, cell-based, primary and confirmation screens, CRE-bla reporter. activation, % at 9.5 µM. hit rate 0.57% among 56,000. Sphingosine 1-phosphate receptor 1 (Homo sapiens), P21453. S1P1 CRE-bla cells, forskolin, beta-lactamase FRET, potentiator mode; S1P1 agonist co-added at EC20, 2 nM; 100% = saturating reference agonist, 0% = basal;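 active = activation above a cutoff set at the mean activation of all tested compounds plus 3 SD, cut at about 54% in these data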;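 note: forskolin at 4 µM as EC80 and the EC20 agonist is SEW2871; 100% = SEW2871 at its EC100 plus forskolin at EC80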
5-HT1A blocker – human 5-HT1a receptor antagonists, primary screen, cell-based, CHO, Ga15 NFAT-bla reporter. 5-hydroxytryptamine receptor 1A (Homo sapiens), P08908. hit rate 0.68% among 62,000. CHO 5-HT1a Ga15 NFAT-bla reporter, antagonist mode. inhibition, % at 10 µM;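 active = inhibition above the mean of all tested compounds plus 3 SD, cut at about 43% in these data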;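 note: receptor stimulated by 5-CT agonist at 100 nM near EC80; beta-lactamase reporter measured by ratiometric fluorescence of a cleavable substrate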
5HT1E antag – 5-HT1E receptor antagonists, primary screen, cell-based, HTS. 5-hydroxytryptamine receptor 1E (Homo sapiens), P28566. CHO 5-HT1E Ga15 NFAT-bla reporter, FRET, antagonist. inhibition, % at 6 µM. hit rate 0.99% among 65,000;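 active = inhibition above a set limit, the mean inhibition across every tested compound plus 3 SD, cut at about 29% in these data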;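 note: signal is the 460 over 535 nm emission ratio of beta-lactamase substrate; 0% = agonist plus DMSO wells and 100% = wells without agonist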
Starred values were filed as active, the others as inactive; x = not tested or not shown.

SMILES | 5HT1a ag | HTR1E agonist | S1P3 agonist | S1P1 ag pot | 5-HT1A blocker | 5HT1E antag
CCCCS(=O)(=O)/C=C\C1C2C=CC(C2)C1S(=O)(=O)CCCC (stereo not given) | -2 | 0 | -1 | -17 | 2 | 6
COc1ccc(C(C)(C)C)cc1NC(=O)Nc1ccc2c(c1)OCO2 | -2 | 0 | -2 | 27 | 27 | 16
Cn1c(C(=O)NCCCN2CCN(c3ccccc3F)CC2)cc2c(=O)n(C)c3ccccc3c21 | 17 | 18* | 0 | -9 | 73* | -17
CC(C)=CCSc1nnc([C@@H](NC(=O)OC(C)(C)C)C(C)C)o1 | 0 | -1 | 1 | -7 | 1 | 7
Cc1cc(C)nc(Nc2nc(=O)c3ccccc3s2)n1 | 1 | 1 | -1 | -25 | 62* | -15
Cc1ccc(-c2nnc3n2N=C(c2ccccc2)CS3)cc1 | -1 | 1 | -1 | 34 | 5 | 45*
COc1cccc(NC(=O)N2CCN(c3cccc(C)c3C)CC2)c1 | -2 | 30* | -1 | 8 | 0 | -1
CN1Cc2cc(C(=O)c3cc(Cl)cc(CSc4ncccn4)c3O)cnc2NC1=O | -3 | -1 | -1 | -62 | 60* | 80*
CC1CCc2cc(F)ccc2N1C(=O)CSc1nnc(-c2cccs2)n1C (stereo not given) | -2 | -1 | 0 | -8 | -25 | 3
CCOc1ccccc1N1CCN(Cc2cccc(OC)c2OC)CC1 | -4 | 1 | -2 | -9 | 58* | 13
C1CCC(OCCN2CCN(CCOC3CCCCC3)CC2)CC1 | 1 | 1 | -1 | -16 | 0 | -4
O=C(c1ccccc1)C(CCC(CN1CCOCC1)C(=O)c1ccccc1)CN1CCOCC1 (stereo not given) | 2 | 0 | -5 | 93* | x | 13
Cc1cccn2c(=O)c3cc(C(=O)N4CCc5ccccc54)n(C)c3nc12 | -2 | 0 | 0 | -25 | -7 | 4
CCSCCOC(=O)C1=C(C)NC2=C(C(=O)CCC2)C1c1coc2ccccc2c1=O (stereo not given) | 0 | 0 | -2 | -24 | 6 | 11
COc1ccc(CNC(=O)c2cc3c(C)nc4ccccc4c3o2)c(OC)c1 | 2 | 0 | -2 | 94* | 17 | 16
c1ccc2sc(SN3CCOCC3)nc2c1 | -1 | -1 | x | x | -15 | -11
Cn1nc(CC(=O)Nc2ccc3c(c2)OCCO3)c2ccccc2c1=O | -1 | -1 | -1 | 92* | 14 | 2
O=C(CSc1nnnn1-c1ccccc1)Nc1nsc(-c2ccc(Cl)cc2)n1 | 0 | 1 | 0 | -19 | 50* | -11
CC1CCCN(C(C(=O)Nc2ccc3c(c2)OCO3)c2ccccc2)C1 (stereo not given) | -2 | 1 | 0 | 34 | 49* | 13
CC(=O)Oc1ccc2cc(-c3nc4ccccc4n3C)c(=O)oc2c1 | 89* | 21* | 5.7* | -17 | -54 | 33*
CCC(=O)N1CCc2cc(S(=O)(=O)Nc3ccc4c(c3)OCCO4)ccc21 | -1 | -1 | x | x | 7 | 8
CCOc1cc(-c2nc(-c3ccc(OC)cc3)no2)cc(OCC)c1OCC | 1 | 0 | 0 | 0 | -12 | -12
Cc1cccc(NC(=O)CSc2ncnc3c2oc2ccccc23)c1 | 1 | 1 | 1 | -36 | 4 | 12
COc1ccccc1N1CCN(C/C(O)=C(\C#N)c2nc(-c3ccccc3)cs2)CC1 | 1 | 10* | 0 | 24 | 10 | 3
O=C(Nc1c(F)cc(F)cc1Br)c1cc(-c2ccc(O)cc2)on1 | 3 | 2 | 0 | 99* | 16 | -11
